ChEMBL document CHEMBL1139294, “11-Phenyl-[b,e]-dibenzazepine compounds: novel antitumor agents” (Bioorg Med Chem Lett, 2009)

Legend:
HT-29 [1] = experiment: Antiproliferative activity against human HT-29 cells by SRB assay; type: functional, cell-based
U-118-MG = experiment: Antiproliferative activity against human U118MG cells by SRB assay; type: functional, cell-based
MCF7 = experiment: Antiproliferative activity against human MCF7 cells by SRB assay; type: functional, cell-based
[2] = Antiproliferative activity against human MMRU cells by SRB assay; type: functional, cell-based
[3] = Antiproliferative activity against human HTB-174 cells by SRB assay; type: functional, cell-based
A549 = experiment: Antiproliferative activity against human A549 cells by SRB assay; type: functional, cell-based
HeLa = experiment: Antiproliferative activity against human HeLa cells by SRB assay; type: functional, cell-based
HepG2 = experiment: Antiproliferative activity against human HepG2 cells by SRB assay; type: functional, cell-based
MDA-MB-231 = experiment: Antiproliferative activity against human MDA-MB-231 cells by SRB assay; type: functional, cell-based
NCI-H460 = experiment: Cell cycle arrest in human H460 cells assessed as DNA content at G0-G1 phase at 50 uM after 16 hrs by flow cytometry; type: functional
Procedure, shortened: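 H-460 NSCLC cells serum-starved 72 h, then exposed to 50 µM for 16 h, with DMSO vehicle control. Harvested cells were washed in cold PBS and fixed in 70% ethanol at 4 °C for at least 4 h. They were treated with 3 mg/ml RNase plus 50 µg/ml propidium iodide for 30 min at 37 °C. Flow cytometry gave percent cells in G0–G1, S and G2–M.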

HT-29 [4] = experiment: Cell cycle arrest in human HT-29 cells assessed as DNA content at G0-G1 phase at 50 uM by flow cytometry; type: functional
Procedure, shortened: (§1)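 HT-29 colon carcinoma cells were grown in complete medium and treated at 25 or 50 µM for 16 h, with 0.1% DMSO as vehicle. Cells were washed in cold PBS and fixed in 70% ethanol (4 °C, ≥4 h). Staining used 3 mg/ml ribonuclease and 50 µg/ml propidium iodide for 30 min at 37 °C. Phase distribution was measured by flow cytometry.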

HT-29 [5] = experiment: Cell cycle arrest in human HT-29 cells assessed as DNA content at S phase at 25 uM after 16 hrs by flow cytometry; type: functional; procedure, shortened: as §1
HT-29 [6] = experiment: Cell cycle arrest in human HT-29 cells assessed as DNA content at S phase at 50 uM by flow cytometry; type: functional; procedure, shortened: as §1
HT-29 [7] = experiment: Cell cycle arrest in human HT-29 cells assessed as DNA content at G2-M phase at 25 uM after 16 hrs by flow cytometry; type: functional; procedure, shortened: as §1
HT-29 [8] = experiment: Cell cycle arrest in human HT-29 cells assessed as DNA content at G0-G1 phase at 25 uM after 16 hrs by flow cytometry; type: functional; procedure, shortened: as §1
HT-29 [9] = experiment: Cell cycle arrest in human HT-29 cells assessed as DNA content at G2-M phase at 50 uM by flow cytometry; type: functional; procedure, shortened: as §1

| Compound | IC50 (HT-29 [1]; Homo sapiens, HT-29) [nM] | IC50 (MCF7) [nM] | IC50 (A549; Homo sapiens, A549) [nM] | IC50 (HeLa) [nM] | IC50 (HepG2) [nM] | IC50 (MDA-MB-231) [nM] | IC50 (U-118-MG) [nM] | IC50 ([2]; Homo sapiens, MMRU) [nM] | IC50 [3] [nM] | other results |
| --- | --- | --- | --- | --- | --- | --- | --- | --- | --- | --- |
| C[N+](C)(C)c1ccc(C(=O)N2Cc3ccccc3C(c3ccccc3)c3ccccc32)cc1 (centres undefined) | 1100 | 1700 | 2000 | 400 | 1000 | 1300 | 1800 | – | – | – |
| O=C(c1ccc([N+](=O)[O-])cc1)N1Cc2ccccc2C(c2ccccc2Cl)c2ccccc21 (single isomer, unassigned; 9b) | – | – | – | – | – | – | – | – | – | Activity (NCI-H460): 74.96% |
| O=C(c1ccc([N+](=O)[O-])cc1)N1Cc2ccccc2C(c2ccccc2)c2ccccc21 (centres undefined) | 700 | – | – | 600 | 900 | – | 900 | 500 | 700 | – |
| CN(C)c1ccc(C(=O)N2Cc3ccccc3C(c3ccccc3)c3ccccc32)cc1 (centres undefined) | 1000 | 1700 | 2100 | 900 | 1000 | 1700 | 2600 | – | – | – |
| COC(=O)N1Cc2ccccc2C(c2ccccc2)c2ccccc21 (centres undefined) | > 10000 | – | > 10000 | – | – | – | – | 10000 | – | – |
| COc1ccc2c(c1)CN(C(=O)c1ccc([N+](=O)[O-])cc1)c1ccc(Cl)cc1C2c1ccccc1Cl (centres undefined) | 600 | 1300 | 1500 | 500 | 900 | 900 | 800 | 500 | 500 | – |
| O=C(Nc1ccc([N+](=O)[O-])cc1)N1Cc2ccccc2C(c2ccccc2Cl)c2ccccc21 (centres undefined) | 4800 | 2400 | > 5000 | – | 4500 | – | – | 3100 | 4000 | – |
| COc1ccc2c(c1)C(c1ccccc1Cl)c1cc(Cl)ccc1N(C(=O)c1ccc([N+](=O)[O-])cc1)C2 (centres undefined) | 200 | 700 | 600 | 200 | 400 | 400 | 400 | 200 | 200 | – |
| CC(C)(C)Oc1cccc(C(=O)N2Cc3ccccc3C(c3ccccc3)c3ccccc32)c1 (centres undefined) | 1700 | 4500 | > 5000 | – | 2600 | – | – | 2500 | 3600 | – |
| O=C(c1ccc([N+](=O)[O-])cc1)N1Cc2ccccc2C(c2ccccc2Cl)c2ccccc21 (single isomer, unassigned; 9a) | – | – | – | – | – | – | – | – | – | Activity (NCI-H460): 71.06% |
| CN1Cc2ccccc2C(c2ccccc2Cl)c2ccccc21 (centres undefined) | 9700 | 1700 | 11400 | – | – | – | – | 4600 | – | – |
| Clc1ccccc1C1c2ccccc2CNc2ccccc21 (centres undefined) | 1200 | 2700 | 5400 | 1100 | 900 | 1300 | 1400 | – | – | – |
| O=C(c1ccc([N+](=O)[O-])cc1)N1Cc2ccccc2C(c2ccccc2Cl)c2ccccc21 (stereo in doubt; 9) | 300 | 600 | 800 | 300 | 300 | 500 | 500 | 200 | 100 | Activity (NCI-H460): 73.95%; Activity (HT-29 [4]): 69.22%; Activity (HT-29 [5]): 25.79%; Activity (HT-29 [6]): 18.08%; Activity (HT-29 [7]): 10.53%; Activity (HT-29 [8]): 63.68%; Activity (HT-29 [9]): 12.69% |

Further lines, with some results ahead:

| IC50 (HT-29 [1]; Homo sapiens, HT-29) [nM] | IC50 (MCF7) [nM] | IC50 (A549; Homo sapiens, A549) [nM] | IC50 (HeLa) [nM] | IC50 (HepG2) [nM] | IC50 (MDA-MB-231) [nM] | Compound | IC50 (U-118-MG) [nM] | IC50 ([2]; Homo sapiens, MMRU) [nM] | IC50 [3] [nM] | other results |
| --- | --- | --- | --- | --- | --- | --- | --- | --- | --- | --- |
| 400 | 500 | 1100 | 200 | 400 | – | COc1ccc(C(=O)N2Cc3ccccc3C(c3ccccc3Cl)c3ccccc32)cc1 (centres undefined) | 400 | 200 | 300 | – |
| 1700 | 1100 | 3700 | 500 | 1500 | 1200 | Nc1ccc(C(=O)N2Cc3ccccc3C(c3ccccc3Cl)c3ccccc32)cc1 (centres undefined) | 1600 | – | – | – |
| – | 4200 | – | – | 3400 | – | O=C(c1ccccc1)N1Cc2ccccc2C(c2ccccc2)c2ccccc21 (stereo in doubt; 17) | – | – | 2600 | IC50 (HT-29 [1]; ht-29): 2600 nM; IC50 ([2]; mmru): 2700 nM; IC50 (A549; a549): > 5000 nM |
| 5000 | 4200 | – | – | 3600 | – | O=C(Oc1ccccc1)N1Cc2ccccc2C(c2ccccc2Cl)c2ccccc21 (centres undefined) | – | – | – | – |
| 600 | 1500 | 2500 | 900 | 800 | 1200 | O=C(c1ccccc1)N1Cc2ccccc2C(c2ccccc2Cl)c2ccccc21 (centres undefined) | 1300 | – | – | – |
| > 5000 | 4300 | > 5000 | > 5000 | 4500 | > 5000 | Clc1ccccc1C1c2ccccc2CN(Cc2ccccc2)c2ccccc21 (centres undefined) | – | – | – | – |
| – | – | > 10000 | – | – | – | O=C(c1ccccc1)N1Cc2ccccc2C(c2ccccc2)c2ccccc21 (stereo in doubt; 13) | – | – | – | IC50 (HT-29 [1]; ht-29): > 10000 nM; IC50 ([2]; mmru): > 10000 nM |
| 1700 | 3400 | 3700 | 1400 | 1200 | 1500 | CC(C)(C)Oc1cccc(C(=O)N2Cc3ccccc3C(c3ccccc3Cl)c3ccccc32)c1 (centres undefined) | 2500 | – | – | – |
